Series [1] deals with Dipeptidyl peptidase 2 (Homo sapiens, UniProt Q9UHL4). The series can be described thus: Inhibition of human DPP2.
The target in series [2] is Dipeptidyl peptidase 4 (Homo sapiens, UniProt P27487). As to the kind of experiment: Inhibition of human DPP4.
Series [3] deals with Voltage-gated inwardly rectifying potassium channel KCNH2 (Homo sapiens, UniProt Q12809). The series can be described thus: Inhibition of human ERG by patch-clamp assay.
Series [4] relates to Rattus norvegicus. As to the kind of experiment: Inhibition of DPP4 in rat plasma at 5 mg/kg, po assessed as time required to inhibit 50% by PK/PD analysis. Format: functional.
A short description of series [5]: Volume of distribution at steady state in human at 15 mg. Format: ADME, organism-based. Conditions: in vivo, read-out: Vdss. In outline: (§1)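 Human values projected from rat and dog ADME data by modeling; predicted plasma concentration–time profiles generated at varying doses.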
A short description of series [6]: Half life in human at 15 mg. Format: ADME, organism-based. Conditions: in vivo. In outline:
as §1

The nature of series [7]: Bioavailability in human at 15 mg. Format: ADME, organism-based. Particulars: in vivo. The essentials: as §1
Series [8] is described as follows: Bioavailability in rat at 1 mg/kg, iv and 5 mg/kg, po. Format: ADME, organism-based. Particulars: in vivo.
The nature of series [9]: Clearance in rat plasma at 1 mg/kg, iv and 5 mg/kg, po. Format: ADME, organism-based.
A short description of series [10]: Volume of distribution at steady state in rat at 1 mg/kg, iv. Format: ADME, organism-based. Set-up: dose 1 mg/kg, route intravenous. Conditions: in vivo, read-out: Vdss.
Series [11] in a line: Half life in rat at 1 mg/kg, iv. Format: ADME, organism-based. On the set-up: dose 1 mg/kg, route intravenous. Particulars: in vivo.
Series [12] in a line: Clearance in dog plasma at 1 mg/kg, iv and 1 mg/kg, po. Format: ADME, organism-based, Canis lupus familiaris.
Series [13] can be described thus: Volume of distribution at steady state in dog at 1 mg/kg, iv. Format: ADME, organism-based, Canis lupus familiaris. Set-up: dose 1 mg/kg, route intravenous. Conditions: in vivo, read-out: Vdss.
Series [14] in a line: Half life dog at 1 mg/kg, iv. Format: ADME, organism-based, Canis lupus familiaris. On the set-up: dose 1 mg/kg, route intravenous. Conditions: in vivo.
Series [15] is described as follows: Bioavailability in dog at 1 mg/kg, iv and 1 mg/kg, po. Conditions: in vivo. Format: ADME, organism-based, Canis lupus familiaris.
Series [16] in a line: Clearance in human plasma at 15 mg. Format: ADME, organism-based. The essentials:
as §1

The record followed here is ChEMBL document CHEMBL1153974, “Piperidinyl-2-phenethylamino inhibitors of DPP-IV for the treatment of type 2 diabetes” (Bioorg Med Chem Lett, 2009).

Bounds are passed on as bounds.

Chain of Dipeptidyl peptidase 4 (P27487 whole entry): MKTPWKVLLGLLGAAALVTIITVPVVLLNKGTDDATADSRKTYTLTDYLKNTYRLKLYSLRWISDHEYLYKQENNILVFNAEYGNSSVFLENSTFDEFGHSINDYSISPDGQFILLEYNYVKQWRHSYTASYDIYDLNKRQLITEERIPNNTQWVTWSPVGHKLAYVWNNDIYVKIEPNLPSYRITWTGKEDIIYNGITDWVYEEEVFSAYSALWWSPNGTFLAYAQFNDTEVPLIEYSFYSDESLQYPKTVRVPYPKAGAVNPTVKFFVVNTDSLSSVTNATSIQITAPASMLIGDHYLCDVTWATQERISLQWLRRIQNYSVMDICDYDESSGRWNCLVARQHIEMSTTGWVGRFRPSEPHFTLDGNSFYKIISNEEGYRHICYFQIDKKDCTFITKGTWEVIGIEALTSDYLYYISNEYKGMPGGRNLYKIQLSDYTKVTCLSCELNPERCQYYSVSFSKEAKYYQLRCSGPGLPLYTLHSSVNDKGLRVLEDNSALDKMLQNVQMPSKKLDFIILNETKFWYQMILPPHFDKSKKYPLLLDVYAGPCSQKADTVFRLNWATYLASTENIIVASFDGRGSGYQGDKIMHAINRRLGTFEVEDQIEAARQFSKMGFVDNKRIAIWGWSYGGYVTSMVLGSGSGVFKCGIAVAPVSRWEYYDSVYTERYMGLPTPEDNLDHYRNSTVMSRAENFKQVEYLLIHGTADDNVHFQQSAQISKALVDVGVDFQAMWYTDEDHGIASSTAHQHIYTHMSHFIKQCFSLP
Chain of Voltage-gated inwardly rectifying potassium channel KCNH2 (Q12809 whole entry): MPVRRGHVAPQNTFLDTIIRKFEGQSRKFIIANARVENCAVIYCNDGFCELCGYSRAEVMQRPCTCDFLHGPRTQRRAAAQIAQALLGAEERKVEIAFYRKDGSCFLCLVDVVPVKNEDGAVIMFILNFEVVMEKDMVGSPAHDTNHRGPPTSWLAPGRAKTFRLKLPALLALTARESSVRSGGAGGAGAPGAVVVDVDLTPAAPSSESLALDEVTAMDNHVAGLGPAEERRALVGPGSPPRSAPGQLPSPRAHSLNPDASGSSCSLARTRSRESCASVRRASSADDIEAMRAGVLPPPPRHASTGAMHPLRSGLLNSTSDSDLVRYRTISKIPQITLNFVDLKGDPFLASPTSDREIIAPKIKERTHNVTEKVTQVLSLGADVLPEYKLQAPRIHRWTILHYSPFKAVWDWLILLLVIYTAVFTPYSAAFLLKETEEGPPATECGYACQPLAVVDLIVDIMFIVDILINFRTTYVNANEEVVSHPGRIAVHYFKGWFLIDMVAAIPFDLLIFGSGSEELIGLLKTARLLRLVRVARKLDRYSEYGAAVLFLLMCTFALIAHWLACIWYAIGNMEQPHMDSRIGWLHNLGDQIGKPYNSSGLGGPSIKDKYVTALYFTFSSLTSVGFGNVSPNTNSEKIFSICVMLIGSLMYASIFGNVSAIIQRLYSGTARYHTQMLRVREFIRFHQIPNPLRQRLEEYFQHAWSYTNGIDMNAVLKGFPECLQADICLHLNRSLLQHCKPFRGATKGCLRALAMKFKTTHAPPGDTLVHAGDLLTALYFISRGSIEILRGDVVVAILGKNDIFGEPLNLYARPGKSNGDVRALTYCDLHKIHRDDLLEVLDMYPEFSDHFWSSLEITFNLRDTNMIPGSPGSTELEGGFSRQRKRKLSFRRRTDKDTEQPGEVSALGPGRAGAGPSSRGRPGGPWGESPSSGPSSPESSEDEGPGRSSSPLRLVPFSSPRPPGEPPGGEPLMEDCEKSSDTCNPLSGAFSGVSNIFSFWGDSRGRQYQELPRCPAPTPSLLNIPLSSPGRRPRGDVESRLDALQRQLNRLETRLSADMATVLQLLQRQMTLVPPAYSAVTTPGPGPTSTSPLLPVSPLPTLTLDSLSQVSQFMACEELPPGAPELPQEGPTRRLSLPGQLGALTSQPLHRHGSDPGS

In series [1], `N[C@H](Cc1cc(F)c(F)cc1F)C1CCN(C(=O)c2ccc(F)cc2F)CC1` gave an IC50 of 11.1 µM.
`NCCc1cc(F)c(F)cc1F`: the IC50 in series [2] is > 30 µM.
`N[C@H](Cc1cc(F)c(F)cc1F)C1CCN(C(=O)c2cc3ccccc3cn2)CC1` showed an IC50 in series [1] of 10.2 µM.
In series [1], `Nc1nccnc1C(=O)N1CCC([C@H](N)Cc2cc(F)c(F)cc2F)CC1` came in with an IC50 of 9.11 µM.
Regarding `Cc1nccnc1C(=O)N1CCC([C@H](N)Cc2cc(F)c(F)cc2F)CC1`, the 50% inhibitory concentration (IC50) was 55 µM in series [3] and > 30 µM in series [1]. The Activity in series [4] came out at 12 h.
Take `Cc1cc2ncc(C(=O)N3CCC([C@H](N)Cc4cc(F)c(F)cc4F)CC3)c(C)n2n1`: the Vd in [5] was 1 L/kg; in series [10], 2.2 L/kg; in series [13], 2.2 L/kg. Further, the results for the half-life in [6], in series [11] and in series [14] were 3.5 h, 5.09 h and 3.71 h, respectively. Also, the bioavailability in series [7] was found to be 70%; in [8] it was 70%; in series [15] it was 52%. Further, the Activity in series [4] was >20 h. Besides, in series [1], the IC50 was 16.8 µM. Further, the clearance in series [9] was found to be 18 mL/min/kg; in series [12], 12.9 mL/min/kg; in series [16], 3.4 mL/min/kg.
In the case of `N[C@H](Cc1cc(F)c(F)cc1F)CC1CCCCC1`, the IC50 in series [2] was > 30 µM.
For the compound `N[C@H](Cc1cc(F)c(F)cc1F)C1CCN(C(=O)c2cnc3ncccn23)CC1`, in [4], the Activity was >24 h. In series [1], this compound registered a half-maximal inhibitory concentration (IC50) of 10.8 µM.
As to `Cc1ncc(C)c(C(=O)N2CCC([C@H](N)Cc3cc(F)c(F)cc3F)CC2)n1`, the IC50 in series [3] was 85 µM; in [1] it was > 30 µM. Also, the Activity in series [4] came to 8 h.
Regarding `Fc1cc(F)c(C[C@@H]2CCCCN2)cc1F`, the IC50 in series [2] is > 30 µM.
